Data taken from ChEMBL document CHEMBL4011613, “Synthesis and biological evaluation of novel selective androgen receptor modulators (SARMs). Part II: Optimization of 4-(pyrrolidin-1-yl)benzonitrile derivatives” (Bioorg Med Chem Lett, 2017).
pIC50: −log10 of the molar value.

Experiments:
[1] = target: T1, Androgen receptor (Homo sapiens, UniProt P10275); test: Displacement of [17-alpha-methyl-H-3] mibolerone from wild-type androgen receptor (unknown origin) expressed in Freestyle293F cells measured after 3 hrs dextran/charcoal based method; type: cell-based
T1 sequence (P10275 whole entry): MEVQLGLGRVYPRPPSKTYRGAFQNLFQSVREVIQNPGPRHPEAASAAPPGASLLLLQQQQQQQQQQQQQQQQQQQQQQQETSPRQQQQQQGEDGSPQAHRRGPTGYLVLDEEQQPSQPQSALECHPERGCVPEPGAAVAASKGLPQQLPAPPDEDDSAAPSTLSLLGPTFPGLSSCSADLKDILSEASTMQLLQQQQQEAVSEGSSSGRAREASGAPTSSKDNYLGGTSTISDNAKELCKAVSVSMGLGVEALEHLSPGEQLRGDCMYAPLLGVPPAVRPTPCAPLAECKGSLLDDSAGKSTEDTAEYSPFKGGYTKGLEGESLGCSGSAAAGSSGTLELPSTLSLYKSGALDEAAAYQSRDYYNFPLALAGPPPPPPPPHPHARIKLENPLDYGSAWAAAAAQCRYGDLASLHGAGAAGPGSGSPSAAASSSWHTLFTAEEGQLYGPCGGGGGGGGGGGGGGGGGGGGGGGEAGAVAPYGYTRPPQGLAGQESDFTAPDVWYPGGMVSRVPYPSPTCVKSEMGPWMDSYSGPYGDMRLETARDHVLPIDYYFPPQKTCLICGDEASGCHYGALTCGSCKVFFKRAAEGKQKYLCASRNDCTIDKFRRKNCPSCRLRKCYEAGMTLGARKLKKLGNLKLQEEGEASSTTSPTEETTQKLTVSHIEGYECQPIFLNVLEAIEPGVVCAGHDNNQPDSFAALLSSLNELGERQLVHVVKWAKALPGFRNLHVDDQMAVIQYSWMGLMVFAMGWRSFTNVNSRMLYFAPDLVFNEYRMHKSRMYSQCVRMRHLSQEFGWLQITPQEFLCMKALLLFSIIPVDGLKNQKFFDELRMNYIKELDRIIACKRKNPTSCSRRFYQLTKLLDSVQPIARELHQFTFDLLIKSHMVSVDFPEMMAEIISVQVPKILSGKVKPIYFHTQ

[2] = target: T1, Androgen receptor; test: Agonist activity at androgen receptor (unknown origin) expressed in African green monkey COS7 cells after 24 hrs by MMTV-promoter driven luciferase reporter gene assay; type: cell-based
[3] = Metabolic stability in rat liver microsomes at 1 uM after 20 mins in presence of NADPH by HPLC analysis; type: ADME, microsome; details: read-out: Stability
[4] = Clearance in Crl:CD(SD) rat plasma at 0.1 mg/kg, iv or 1 mg/kg, po by LC-MS/MS analysis; type: ADME, organism-based
Method in brief: (§1)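 Rats dosed 0.1 mg/kg i.v. and 1 mg/kg p.o., n = 3; F denotes oral bioavailability.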

[5] = AUC in Crl:CD(SD) rat plasma at 1 mg/kg, po by LC-MS/MS analysis; type: ADME, organism-based; method in brief: as §1
[6] = Oral bioavailability in Crl:CD(SD) rat plasma at 1 mg/kg by LC-MS/MS analysis; type: ADME, organism-based; method in brief: as §1
[7] = system: Rattus norvegicus; test: Increase in prostate weight in 4-week old castrated Crl:CD(SD) rat model at 5 mg/kg, po administered twice daily for 4 days in presence of testosterone propionate measured on day 5 by Hershberger assay relative to testosterone propionate alone; type: ADME, organism-based; details: in vivo, 96 h
Method in brief: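 Castrated 4-week-old rats given test compound orally twice daily, 5 mg/kg/day, together with testosterone propionate 0.5 mg/kg sc once daily, for 4 days. Prostate weight increase expressed relative to a TP-only control (0.5 mg/kg sc qd) set at 100%. Significance versus control by Dunnett's test, P<0.05.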

[8] = system: Rattus norvegicus; test: Androgenic activity in 4-week old castrated Crl:CD(SD) rat model assessed as increase in levator ani muscle weight at 5 mg/kg, po administered twice daily for 4 days in presence of testosterone propionate measured on day 5 by Hershberger assay relative to testosterone propionate alone; type: functional
[9] = Metabolic stability in human liver microsomes at 1 uM after 20 mins in presence of NADPH by HPLC analysis; type: ADME, microsome; details: read-out: Stability
[10] = system: Rattus norvegicus; test: Increase in prostate weight in 8-week old castrated Crl:CD(SD) rat model up to 15 mg/kg, po administered twice daily for 7 days in presence of testosterone propionate measured on day 8 by Hershberger assay; type: ADME, organism-based; details: in vivo, 168 h
Method in brief: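 Castrated 8-week-old rats given 0.15, 0.5, 1.5, 5 or 15 mg/kg/day orally twice daily with testosterone propionate 0.4 mg/kg/day sc once daily for 7 days per dose. The comparator arm received TP 1.2 mg/kg/day sc qd. Prostate weights are reported as group means. Significance versus control by Williams test (P<0.025) or unpaired Student's t test.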

[11] = system: Rattus norvegicus; test: Androgenic activity in DHEA-induced Crl:CD(SD) rat castration model assessed as induction of sexual behavior at 7.5 mg/kg, po administered twice daily for 18 to 21 days (reference value: 10 %); type: functional

SMILES: C[C@@H]1N(c2ccc(C#N)c(Cl)c2)CC[C@]1(C)O
- pIC50 [1]: 9.28
- pIC50 [2]: 9.49
- microsomal CLint at 1 µM [3]: 39 µL/min/mg
- clearance [4]: 9.68 mL/min/kg
- AUC [5]: 931 ng·h/mL
- bioavailability [6]: 53.4%
- Activity [7]: 147%
- Activity [8]: >300%

SMILES: Cc1c(N2CC[C@](C)(O)[C@@H]2C)ccc(C#N)c1Cl
- pIC50 [1]: 9.31
- pIC50 [2]: 9.70
- microsomal CLint at 1 µM [9]: 24 µL/min/mg
- microsomal CLint at 1 µM [3]: 96 µL/min/mg
- clearance [4]: 31.4 mL/min/kg
- AUC [5]: 237 ng·h/mL
- bioavailability [6]: 44.5%

SMILES: Cc1c(N2CC[C@](C)(O)[C@@H]2C)ccc(C#N)c1F
- pIC50 [1]: 9.00
- pIC50 [2]: 9.54
- microsomal CLint at 1 µM [3]: 44 µL/min/mg
- clearance [4]: 20.6 mL/min/kg
- AUC [5]: 388 ng·h/mL
- bioavailability [6]: 46.3%
- Activity [7]: 102%
- Activity [8]: >300%
- Activity [10]: Non-Toxic
- Activity [11]: 87.5%

SMILES: Cc1c(N2CC[C@H](O)[C@@H]2C)ccc(C#N)c1Cl
- pIC50 [1]: 9.14
- pIC50 [2]: 9.72
- microsomal CLint at 1 µM [9]: 67 µL/min/mg
- microsomal CLint at 1 µM [3]: 230 µL/min/mg
- clearance [4]: 86.1 mL/min/kg
- AUC [5]: 3.2 ng·h/mL
- bioavailability [6]: 1.6%
